In the library only some 1.1% were active in any assay of this set; here they are far more common.
CaV13 ICDI inh – Disruptors of the CACNA1D IQ motif to Ca2+-dependent inactivation inhibitor domain association, primary screening, Förster resonance energy transfer in intact living … | inhibition, % at 12.3 µM | AID 743397 | 0.098% of 340,000 active | HEK cells, CFP/YFP FRET ICDI-IQ, plate reader, 10 min; percent FRET-ratio fall versus neutral wells;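 active = mean replicate inhibition of at least 30% and at least 1% of replicates passing that level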;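 also: 0% = median of the neutral control wells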
GRK2 aptamer HTS – blocks RNA aptamer binding to human GRK2. P25098. bead flow cytometry, FAM-aptamer displacement from GRK2. inhibition of aptamer binding, % at 10 µM. 0.59% of 330,000 active;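 active = inhibition of aptamer binding above 40%, roughly 3 SD of noise, on plates passing a quality check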;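 also: median bead fluorescence of bound FAM aptamer so fluorescent compounds give negative values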
Target sequence (P25098 whole entry, looked up): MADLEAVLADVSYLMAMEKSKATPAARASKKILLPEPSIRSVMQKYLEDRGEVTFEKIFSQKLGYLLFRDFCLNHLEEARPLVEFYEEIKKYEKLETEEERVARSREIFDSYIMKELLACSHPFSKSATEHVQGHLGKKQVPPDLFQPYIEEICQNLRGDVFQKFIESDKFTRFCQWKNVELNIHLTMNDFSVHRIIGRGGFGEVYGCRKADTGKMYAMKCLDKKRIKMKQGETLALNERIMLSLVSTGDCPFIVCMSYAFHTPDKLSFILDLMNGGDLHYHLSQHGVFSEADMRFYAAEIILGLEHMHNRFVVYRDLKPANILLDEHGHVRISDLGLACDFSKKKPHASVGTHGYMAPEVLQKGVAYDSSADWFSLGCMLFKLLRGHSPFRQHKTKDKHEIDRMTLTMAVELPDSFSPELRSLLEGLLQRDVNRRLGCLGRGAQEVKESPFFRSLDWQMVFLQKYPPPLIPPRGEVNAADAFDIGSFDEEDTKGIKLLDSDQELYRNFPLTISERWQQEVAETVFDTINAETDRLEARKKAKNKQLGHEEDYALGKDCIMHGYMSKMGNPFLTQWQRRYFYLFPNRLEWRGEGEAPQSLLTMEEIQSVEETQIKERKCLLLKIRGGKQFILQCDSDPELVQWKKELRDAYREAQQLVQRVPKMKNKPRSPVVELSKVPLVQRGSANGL
aDG glyco act – alpha-DG glycosylation activation; AID 624168; 0.22% of 360,000 active; Pro5-aDG cells, alpha-DG glycosylation AlphaScreen (IIH6); 0% Pro5, 100% B10-LARGE cell signal; activation, % at 10 µM;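 active = activation of at least 8% versus controls, or a plate z-score of at least 8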;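 also: Pro5 are CHO cells carrying HIG-tagged alpha-DG that lacks glycosylation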
procasp3 activ – procaspase-3 (human) activation; activation, % at 8.5 µM; recombinant procaspase-3 D3A, Ac-DEVD-pNA absorbance 405 nm; 0.11% of 330,000 active;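 active = activation above the mean of all tested compounds plus 3 SD, cut at about 21% in these data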;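 also: 0% = DMSO alone and 100% = DMSO wells spiked with extra 5 µM PC-3 D3A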
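Assay system: Autoprocessing-dead procaspase-3 D3A mutant enzyme; also added: Ac-DEVD-pNA; doses: one concentration, 8.5 µM nominal, 0.8% DMSO; times: 1 h compound preincubation, 2 h substrate hydrolysis at 25 °C; technique: 405 nm absorbance of p-nitroaniline, reads at 0 and 120 min; measure: % activation between DMSO and enzyme-spiked controls; repeats: single replicate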
procasp7 counter – counter-screen for procaspase-3 activators: activators of human procaspase-7; P55210; recombinant procaspase-7, Ac-DEVD-pNA absorbance 405 nm; D23A/D198A/D206A triple mutant, cannot self-cleave; scale: DMSO 0, 5 µM enzyme 100; activation, % at 8.5 µM; 0.093% of 330,000 active; AID 463210;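 active = percent activation above the screen-wide mean plus 3 SD, cut at about 25% in these data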
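Assay system – Uncleavable procaspase-7 mutant enzyme · Quantity – 2 µM procaspase-7 mutant as dispensed · Times – 1 h preincubation, 2 h reaction · Dosing – single nominal 8.5 µM compound dose, 0.8% DMSO final · Buffer or medium – Zinc-free 50 mM HEPES buffer, pH 7.4, with NaCl and Triton X-100 · Detection – Epi-absorbance of released pNA at 405 nm, two timepoints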
T cell modulator – T cell immune modulators affecting CD8 T cell-vesicle binding. 2C CD8+ T cell-vesicle binding, flow cytometry; stronger effect = lower value. response (vesicle binding), % at 7 µM. 0.068% of 330,000 active;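 active = response, share of CD8 T cells binding vesicles, and their 90th percentile fluorescence all below set limits, cut at about 80% in these data, passing the limit was not always enough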;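 also: values below 100% mean blocked vesicle binding to the CD8+ T cells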
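Material: murine 2C transgenic CD8+ T lymphocytes / Also added: QL9-peptide-loaded Drosophila micro-vesicles bearing Ld, ICAM-1 and B7-1 / Schedule: binding step 1.5 h, 37 °C, antibody labelling 20 min, ice / Signal: flow cytometry, PE anti-B7-1 (FL2) versus Alexa647 anti-CD8 (FL8), PFA-fixed / Evaluation: percent CD8+ FL2 mean versus row control / Benchmarks: naked versus QL9-loaded vesicles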
GRK2 CP1 – human GRK2 inhibition confirmation, cherry pick 1 | shares compounds with GRK2 aptamer HTS | bead-bound GRK2, FAM-aptamer displacement, flow cytometry | aptamer displacement, % at 10 µM | 4% of 2,000 active | AID 504451;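 active = aptamer displacement above 40%, near three times the noise of non-fluorescent compounds, on plates passing quality checks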;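 also: negative values mostly reflect intrinsic compound fluorescence rather than true enhancement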
FAM quench CP1 – counter-screen for GRK2 aptamer inhibitors: fluorescent aptamer quenchers; shares compounds with GRK2 aptamer HTS; 2,000 tested, under 10 active; fluorescence response (% of DMSO), % at 10 µM; Carboxyfluorescein RNA aptamer on beads, flow cytometry quenching; stronger effect = lower value;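 active = compounds that quench the bead-bound fluorescent RNA probe, cutting fluorescence to under half of the solvent control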;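 also: counterscreen run without GRK2 so only probe quenching by compound is measured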
GRK2 CP2 – human GRK2 inhibition confirmation, cherry pick 2. shares compounds with GRK2 aptamer HTS. bead-bound GRK2, FAM-aptamer displacement, flow cytometry. inhibition of aptamer binding, % at 10 µM. 360 tested, under 10 active. AID 504782;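 active = inhibition of aptamer binding above 40%, about triple the noise seen with nonglowing compounds, on plates passing quality control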;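 also: negative values mostly come from compounds that fluoresce themselves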
FAM quench SP – quenches fluorescent RNA aptamer, GRK2 hit artifact; shares compounds with GRK2 aptamer HTS; carboxyfluorescein RNA aptamer beads, flow cytometry quenching; stronger effect = lower value; 360 tested, under 10 active; fluorescence response vs DMSO, % at 10 µM;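 active = response vs DMSO under 50%, meaning signal dropped by over half, treated as fluorescence quencher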;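 also: labelled aptamer on streptavidin beads without GRK2 as a quench counter-screen; 100% = bead fluorescence of DMSO wells and lower means quenching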
Active calls of the source: *; x = not tested or not shown.

SMILES | CaV13 ICDI inh | GRK2 aptamer HTS | aDG glyco act | procasp3 activ | procasp7 counter | T cell modulator | GRK2 CP1 | FAM quench CP1 | others
COC(=O)C(CC(C)C)N(Cc1ccc(Br)cc1)S(=O)(=O)CCl (stereo not drawn) | -4 | x | x | x | x | x | x | x
C#CCn1c(=NC(=O)c2ccc(Cl)s2)sc2cccc(OC)c21 | -5 | 76* | 0 | 1 | -4 | 431 | 2 | 99
COc1ccc(NC(=O)N2CCCC2C(=O)NCc2ccc(F)cc2)cc1 (stereo not drawn) | x | 0 | 0 | 4 | -1 | 291 | x | x
CCOCCCNC(=O)CS(=O)(=O)Cc1nc(-c2cccc(OC)c2)oc1C | -7 | 56* | 0 | -6 | 6 | 579 | 2 | 100
CCc1ccc(NS(=O)(=O)c2ccc3c(c2)CCN3C(=O)CCC(=O)O)cc1 | -20 | 52* | 0 | 7 | 2 | 862 | x | x | GRK2 CP2=6;FAM quench SP=102
CS(=O)(=O)N1N=C(c2ccco2)CC1c1ccccc1 (stereo not drawn) | -3 | 0 | 0 | -13 | -9 | 145 | x | x
CCOc1ccc(S(=O)(=O)N(CC)CC(=O)NC2CCS(=O)(=O)C2)cc1 (stereo not drawn) | -2 | 1 | 0 | 4 | 14 | 681 | x | x
COCCCNC(=O)Cn1c(=O)n(CCCCCC(=O)NCc2ccc3c(c2)OCO3)c(=O)c2sccc21 | -13 | 0 | 0 | 4 | 9 | 378 | x | x
O=C(NC1CCN(C(=O)c2cccc([N+](=O)[O-])c2)CC1)c1ccccc1 | -17 | 98* | 0 | -2 | -10 | 469 | 0 | 100
Cc1ccc(-c2noc(C3CCCN(C(=O)c4cccc(F)c4)C3)n2)cc1 (stereo not drawn) | -14 | 100* | 0 | 0 | 0 | 224 | 0 | 103
O=C(O)C[C@H]1c2cc(F)ccc2S(=O)(=O)N1C1CCCC1 | -8 | 44* | 0 | -2 | -1 | 218 | -2 | 98
CC(C)(C)NC(=O)C(c1c[nH]c2ccccc12)N(C(=O)Cn1nnc(-c2ccc(F)cc2)n1)c1cccc(O)c1 (stereo not drawn) | -14 | 2 | 0 | 7 | 7 | 282 | x | x
Cc1onc(-c2ccccc2)c1C(=O)n1cc(Br)cn1 | -8 | 69* | 0 | 10 | 12 | 257 | 0 | 97
COc1ccccc1NC(=O)Cn1ccn(-c2cccc3ccccc23)c(=O)c1=O | -6 | 0 | 0 | -3 | 2 | 329 | x | x
COC(=O)C1=C(C)N(Cc2cccc(C(F)(F)F)c2)C(=NCc2cc(OC)c(OC)c(OC)c2)NC1c1ccc(F)cc1 (stereo not drawn) | -4 | x | x | x | x | x | x | x
Cc1ccc(CN2[C@@H](CC(C)C)COCCS2(=O)=O)cc1 | -11 | 0 | 0 | 3 | -5 | 469 | x | x
COc1ccccc1OCC(=O)NC1CCSc2ccccc21 (stereo not drawn) | -7 | 0 | 0 | 3 | 2 | 267 | x | x
COc1ccc(C(=O)Nc2cccc(C(=O)NCc3ccco3)c2)cc1 | 5 | 0 | 0 | -4 | -1 | 242 | -1 | 96
COc1cccc(C2(O)CCN(C(=O)C(C)C)CC2)c1 | -4 | 55* | 0 | 9 | -2 | 736 | 1 | 100
N#C/C(=C\Nc1ccccc1SC(F)(F)F)c1nc(-c2ccccc2)cs1 | 4 | 48* | 1 | 1 | -4 | 344 | 0 | 95
COc1ccc(C(=O)NNC(=O)c2cc3cc([N+](=O)[O-])ccc3oc2=O)cc1OC | -8 | 14 | 0 | 3 | -1 | 124 | x | x
COc1cc2c(cc1NC(=O)c1cccc([N+](=O)[O-])c1)oc1ccccc12 | -7 | 92* | -1 | -1 | 6 | 258 | -23 | 105
CC12CCC3C(CCC4CC(O)CCC43C)C1CC(=O)C2 (stereo not drawn) | -5 | x | 0 | x | x | x | x | x
Nc1nc2c(ncn2[C@@H]2O[C@H](C(=O)N[C@H](Cc3ccccc3)C(=O)NCc3ccccc3)[C@@H](O)[C@H]2O)c(=O)[nH]1 | -9 | x | x | x | x | x | x | x
CCOc1ccc(-n2nc(C(=O)NC3CCCCC3)c3ccccc3c2=O)cc1 | -2 | 81* | 0 | -5 | 3 | 654 | -4 | 102
SMILES | CaV13 ICDI inh | GRK2 aptamer HTS | aDG glyco act | procasp3 activ | procasp7 counter | T cell modulator | GRK2 CP1 | FAM quench CP1 | others
Cc1ccc(-c2csc3ncn(CC(=O)NCC(c4ccco4)N4CCCC4)c(=O)c23)cc1 (stereo not drawn) | -5 | 78* | 0 | -2 | 1 | 454 | -4 | 92
CC(C)Oc1ccc(C(=O)NCc2ccco2)cc1 | -4 | 0 | 0 | 4 | 2 | 296 | x | x
O=C(c1ccccc1Cl)N1CCSCCS1(=O)=O | -4 | x | x | x | x | x | x | x
COc1ccc(S(=O)(=O)N2CCN(Cc3cccc(Cl)c3)CC2)cc1 | x | 1 | 0 | -5 | 15 | 518 | x | x
COc1ccc(CC(=O)Nc2cccc(C(=O)Nc3cccc(C)c3)c2)cc1 | x | 2 | x | -1 | -3 | 174 | x | x
O=C(Oc1cc(=O)oc2ccccc12)c1ccccc1 | x | 100* | 0 | 3 | -6 | 223 | -1 | 92
Cc1cc2cc(CNS(=O)(=O)c3ccccc3)ccc2n1C | -5 | 54* | 0 | 3 | 2 | 262 | 3 | 84
O=C(C1CCCCCC1)N1CC[C@@H](N2CCC(O)CC2)[C@H](O)C1 | -20 | 31 | 0 | 5 | 6 | 157 | -5 | 102
OC(c1ccccc1)(c1ccccc1)C1CCN(CCCOc2ccc(-c3ccc(F)cc3F)cc2)CC1 | -10 | x | x | x | x | x | x | x
Cn1c(SCc2ccccc2)nc2c1c(=O)[nH]c(=O)n2C | -3 | 4 | 0 | 5 | 7 | 269 | x | x
COc1ccc(NC(=O)Nc2sc(=S)n(C)c2C)cc1 | 6 | 98* | 0 | -10 | -12 | 399 | -3 | 96
Cc1oc(-c2ccccc2)cc1C(=O)Nc1ccccc1 | -5 | 0 | 3 | 10 | 7 | 161 | x | x

Screening data deposited in PubChem BioAssay by several laboratories.
